Laboratory results as given in ChEMBL document CHEMBL1146510, “New cytotoxic naphthopyrane derivatives from Adenaria floribunda” (2004).
≈ marks a conversion by molar mass, not a printed value.

Tests used:
Assay type in all cases: functional
[1] = tested on: SF-268; test: Cytotoxicity against human SF268 cells
Procedure, shortened: (§1)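 Human cancer cell lines tested: MCF-7 (breast), H-460 (lung) and SF-268 (central nervous system). Cytotoxicity was run by a previously published cell-line screening method. The same three lines were used to follow activity through fractionation.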

[2] = tested on: MCF7; test: Cytotoxicity against human MCF7 cells; procedure, shortened: as §1
[3] = tested on: NCI-H460; test: Cytotoxicity against human H460 cells; procedure, shortened: as §1

| Structure (SMILES) | GI50 [1] | GI50 [2] | GI50 [3] |
| --- | --- | --- | --- |
| COc1c(CC=C(C)C)c(O)c2c(O)c3c(cc2c1CC=C(C)C)O[C@H](C)CC3=O [ADENAFLORINE A] | 0.13 µg/mL (≈ 0.317 µM) | 0.24 µg/mL (≈ 0.585 µM) | 0.16 µg/mL (≈ 0.39 µM) |
| COc1c(CC=C(C)C)c(O)c2c(O)c3c(=O)cc(C)oc3cc2c1CC=C(C)C [ADENAFLORINE B] | 3.9 µg/mL (≈ 9.55 µM) | 4.3 µg/mL (≈ 10.5 µM) | 2.9 µg/mL (≈ 7.1 µM) |
| CC(=O)c1c2c(c3cc(OCC=C(C)C)c(CC=C(C)C)c(O)c3c1O)C=CC(C)(C)O2 [ADENAFLORINE C] | 1.4 µg/mL (≈ 3.21 µM) | 1.2 µg/mL (≈ 2.75 µM) | 1.1 µg/mL (≈ 2.52 µM) |
| CC(=O)c1c(O)c(CC=C(C)C)c2cc(OCC=C(C)C)c3c(c2c1O)OC(C)(C)C=C3 [ADENAFLORINE D] | > 10 µg/mL | > 10 µg/mL | 9.3 µg/mL (≈ 21.3 µM) |
